Assay outcomes (PubChem)
CSN deneddyl inh = CSN deneddylation inhibition; inhibition, % at 12.5 µM; 360,000 compounds, 0.38% hits; Q92905; Purified CSN, SCF-Nedd8-OG deneddylation, fluorescence polarization;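 active = pattern-corrected inhibition above about 35%, with an unprinted fluorescence ratio check between 0.5 and 1.5, limit read from the data, passing the limit was not always enough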;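 note: 0% = enzyme with substrate and 100% = substrate without enzyme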
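Detection – fluorescence polarization · System – HEK293T-derived human Csn5 enzyme · Controls – substrate-only high control, full reaction low control · Timing – 90 min, room temperature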
TPT1 inhibitor = inhibitors of Candida albicans tRNA 2'-phosphotransferase TPT1; recombinant caTPT1, FP RNA substrate dephosphorylation; inhibition, % at 5 µM; 300,000 compounds, 0.81% hits; AID 1962;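 active = inhibition above the mean of all tested compounds plus 3 SD, set per screening campaign, cut at about 24% in these data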;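 note: plate controls were DMSO alone for no effect and ferristatin control at 100 nM for full effect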
Rpn11 block = inhibitors of human proteasome Rpn11. human 26S proteasome, Ub4-pepOG fluorescence polarization; 20S core pre-blocked with epoxomicin. 360,000 compounds, 0.59% hits. O00487. inhibition, % at 20 µM;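 active = inhibition at 20 µM, scaled to each plate's controls, above about 33%, limit read from the data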
IDE cell activ = boosts human insulin-degrading enzyme activity in HEK cells | FAbeta-B cleavage, fluorescence polarization; 0% vehicle, 100% cell-free pure enzyme wells | P14735 | 340,000 compounds, 0.073% hits | activation, % at 5.96 µM;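 active = activation above the mean of all tested compounds plus 3 SD, set per screening campaign, cut at about 17% in these data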
Target sequence (P14735 whole entry, looked up): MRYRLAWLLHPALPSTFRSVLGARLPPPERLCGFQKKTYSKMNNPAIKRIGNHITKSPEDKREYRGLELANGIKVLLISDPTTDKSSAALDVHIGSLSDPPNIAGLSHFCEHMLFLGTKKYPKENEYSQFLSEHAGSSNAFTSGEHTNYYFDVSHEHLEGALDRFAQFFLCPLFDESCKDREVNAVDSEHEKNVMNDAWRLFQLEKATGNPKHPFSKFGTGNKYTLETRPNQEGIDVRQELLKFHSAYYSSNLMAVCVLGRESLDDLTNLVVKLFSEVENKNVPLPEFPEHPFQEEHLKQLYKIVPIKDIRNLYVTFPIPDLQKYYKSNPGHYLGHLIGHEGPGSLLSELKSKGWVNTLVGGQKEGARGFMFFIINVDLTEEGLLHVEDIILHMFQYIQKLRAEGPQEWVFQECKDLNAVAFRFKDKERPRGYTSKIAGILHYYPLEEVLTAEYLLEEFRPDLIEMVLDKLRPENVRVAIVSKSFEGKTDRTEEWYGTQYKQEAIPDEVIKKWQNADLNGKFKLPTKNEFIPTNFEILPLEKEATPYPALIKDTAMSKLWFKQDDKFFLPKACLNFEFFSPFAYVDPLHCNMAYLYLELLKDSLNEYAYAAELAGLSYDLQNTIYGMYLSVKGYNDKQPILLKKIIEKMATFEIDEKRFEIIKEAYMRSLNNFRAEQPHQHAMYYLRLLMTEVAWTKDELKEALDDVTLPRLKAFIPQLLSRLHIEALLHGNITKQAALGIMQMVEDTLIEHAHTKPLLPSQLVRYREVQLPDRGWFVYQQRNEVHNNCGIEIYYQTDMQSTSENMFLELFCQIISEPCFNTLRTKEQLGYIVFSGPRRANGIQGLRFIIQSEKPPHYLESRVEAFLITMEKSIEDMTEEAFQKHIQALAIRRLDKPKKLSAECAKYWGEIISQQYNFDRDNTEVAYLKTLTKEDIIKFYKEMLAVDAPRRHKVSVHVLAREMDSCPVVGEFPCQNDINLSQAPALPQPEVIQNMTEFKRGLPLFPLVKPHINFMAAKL
HNF4A DNA FP = change in binding of human HNF4 alpha to DNA | HNF4a-FITC DNA binding, fluorescence polarization, 1 h | activity change, % at 10 µM | 360,000 compounds, 0.3% hits; in the data active = activity change above about 30%, passing the limit was not always enough
IDE cell inh = inhibits human insulin-degrading enzyme in HEK cells. FAbetaB cleavage, fluorescence polarization. 320,000 compounds, 0.41% hits. P14735. AID 434962. inhibition, % at 5.59 µM;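 active = percent inhibition above the average of all tested compounds plus 3 SD, set per screening campaign, cut at about 16% in these data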;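 note: IDE supplied by intact live HEK cells; FP after avidin binding of uncleaved biotin substrate so inhibition keeps polarization high; 0% = DMSO wells and 100% = 60 µM reference IDE inhibitor Ii1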
Rpn11 inh conf = Rpn11 inhibition confirmation, single concentration | shares compounds with Rpn11 block | purified human 26S proteasome, Ub4-pepOG fluorescence polarization; proteasome pretreated with epoxomicin | inhibition, % at 20 µM | 1,900 compounds, 29% hits | AID 602318
MMP-2 inh = MMP-2 (human) inhibition counter-screen. 1,900 compounds, 4% hits. inhibition, % at 20 µM. shares compounds with Rpn11 block. recombinant MMP-2, FRET peptide cleavage fluorescence;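 note: human MMP-2 activated beforehand with APMA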
Thrombin inh = blocks bovine thrombin, flagging nonselective RPN11 hits. shares compounds with Rpn11 block. bovine thrombin cleavage of Ub4-pepOG, fluorescence polarization. inhibition, % at 20 µM. 1,900 compounds, 13% hits. AID 602333;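 active = mean inhibition at least 40% at 20 µM, or signal 3 deviations below plate average, so some actives read negative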;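 note: plate controls were thrombin with DMSO for no effect and buffer wells lacking thrombin for full effect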
Numbers without * were called inactive; . = not tested or not shown; + = active, no number. This is a sample that favours compounds with a hit; in the whole collection about 1.7% have one here. Cut-off read from the data, not from the text of the source, unless noted: active = inhibition above about 40%; inactive = the rest.

SMILES	CSN deneddyl inh	TPT1 inhibitor	Rpn11 block	IDE cell activ	HNF4A DNA FP	IDE cell inh	Rpn11 inh conf	MMP-2 inh	Thrombin inh
COc1ccc(C2CC(c3ccccc3)=NN2C(=O)COC(=O)c2cnc(Cl)c(Cl)c2)cc1 (stereo not given)	0	-4	3	1	1	-1	.	.	.
C=CCN1C(=O)/C(=C\c2cccc(OC(=O)c3ccco3)c2)SC1=S	-3	3	-1	1	2	4	.	.	.
COc1ccc(/C(C)=N/NC(=O)c2nnn(-c3nonc3N)c2-c2ccccc2)cc1	8	-1	80*	0	8	0	93*	0	-11
CC(=O)NCCN=C(C)c1sc2ccccc2c1O	0	1	-2	-1	-3	8	.	.	.
C/C(=N\NC(=O)C(=O)Nc1ccc(C)c(Cl)c1)c1ccncc1	15	1	90*	-1	-2	4	1	-36	-41
CO/N=C(/C(=O)N[C@@H]1C(=O)N2C(C(=O)O)=CCS[C@H]12)c1cnc(N)s1	21	-1	64*	.	-78	-4	85*	37	15
O=C(O)CN1C(=O)/C(=C\c2cccc(OC(=O)c3ccco3)c2)SC1=S	-5	-2	-10	1	12	1	.	.	.
Cc1ccc(NC(=O)[C@@H]2O[C@H](CO)[C@@H](O)[C@H]2O)cc1C(F)(F)F	0	.	2	.	0	.	.	.	.
CCN(CC)CCCNC(=S)N1CCN(c2nc(-c3ccc(F)cc3)cs2)CC1	-7	-4	0	-12	0	4	.	.	.
CCCCCNC(=O)C(c1ccc(C(F)(F)F)cc1)n1c(=O)c(-c2ccco2)nc2ccccc21 (stereo not given)	29	.	.	.	32	.	.	.	.
C=CCn1cc(/C=N/NC(=O)COc2cccc3cccnc23)c2ccccc21	0	3	59*	0	3	-2	88*	-10	53*
CC(=O)NC(c1ccc(F)c(F)c1)c1nc(-c2ccc(C)c(C)c2)cs1 (stereo not given)	-3	.	-4	.	2	.	.	.	.
C[C@]12c3[nH]c4cc(-c5ccco5)ccc4c3CCN1C(=O)[C@@H](CC(=O)NCC13CC4CC(CC(C4)C1)C3)C[C@@H]2C(=O)N1CCCCC1	23	.	39*	4	6	.	-6	5	-10
COc1ccc(Nc2nc(-c3c[nH]c4ccccc34)cs2)cc1	6	24	48*	-6	23	1	6	16	5
CC1C/C(=C/c2ccccn2)C(=O)/C(=C/c2ccccn2)C1 (stereo not given)	8	-2	6	4	8	5	.	.	.
Cc1noc(C)c1NC(=O)N(C)C[C@H]1Oc2ccc(NS(=O)(=O)c3ccc(F)cc3)cc2C(=O)N([C@H](C)CO)C[C@@H]1C	0	.	60*	6	7	-5	-4	-7	5
Cc1cc2c(c(=O)n1C1CC1)C(c1cccc(Cl)c1)C(C#N)=C(N)O2 (stereo not given)	1	-1	+	3	28	1	8	-1	7
CCC(C(=O)NC(C)(C)C)n1c(C(c2ccccc2)c2ccccc2)nc2ccccc21 (stereo not given)	0	.	.	.	1	.	.	.	.
Cc1ccc(O)c(C(=O)c2cnn(C(=O)COc3ccc(Cl)cc3)c2)c1	-3	1	77*	8	-1	-3	1	-28	-11
N#Cc1cnc(SCC(=O)NNC(=O)COc2cccc3ccccc23)nc1N	1	51*	45*	2	13	6	9	2	0
Nc1cccn2c(-c3ccc(Cl)c(Cl)c3)cnc12	22	18	54*	-2	31	6	32	-15	4
CC1=C(C(=O)N(C(C)C)C(C)C)CC(CC(=O)NC(c2ccccc2)c2ccccc2)C(=O)N1Cc1ccc(C(C)(C)C)cc1 (stereo not given)	-1	.	14	.	-1	.	.	.	.
CC(=O)c1cccc(NC(=O)C2CC(=O)N(c3cccc(C)c3C)C2)c1 (stereo not given)	1	0	93*	5	-1	0	-9	-27	-7
CCOc1ccc(/C(O)=C2/C(=O)C(=O)N(CCN(CC)CC)C2c2ccco2)cc1 (stereo not given)	-6	-2	-1	-5	2	4	.	.	.
CCCOc1cccc(C2C(C(=O)c3ccc(C)o3)=C(O)C(=O)N2c2nc(C)c(C(C)=O)s2)c1 (stereo not given)	19	17	50*	-1	14	1	9	-29	11
SMILES	CSN deneddyl inh	TPT1 inhibitor	Rpn11 block	IDE cell activ	HNF4A DNA FP	IDE cell inh	Rpn11 inh conf	MMP-2 inh	Thrombin inh
COc1ccccc1Cc1c(-c2ccc(Cl)cc2)nc2ccc(Br)cn12	15	.	41*	.	34	.	41*	-1	51*
CCOC(=O)/C(C#N)=N/Nc1ccccc1OC	-1	9	40*	-1	1	0	-7	-20	-11
Cc1ccsc1C(=O)OCC(=O)c1cc(C)n(C)c1C	0	.	-3	3	-3	-1	.	.	.
CCOC(=O)C1=C(C)Nc2nnnn2C1c1cccc(OC)c1OC (stereo not given)	1	0	+	2	19	10	0	-34	-9
CCCCc1ccc(-c2csc(/C(C#N)=C/c3ccc(C)o3)n2)cc1	41*	11	67*	-3	42*	1	-10	-27	-21
COc1ccccc1Cc1c(-c2cccc(Br)c2)nc2ccc(Cl)cn12	15	.	58*	.	34	.	60*	-8	39
CC(C)(C)NC(=O)C[C@H]1C[C@H](C(=O)N2CCCCC2)[C@@]2(CCc3ccccc3)c3[nH]c4cc(-c5ccco5)ccc4c3CCN2C1=O	14	.	53*	1	20	.	11	32	23
COc1ccc(OC)c(S(=O)(=O)Nc2ccc3c(c2)OCCO3)c1	-3	.	4	.	4	.	.	.	.
c1coc(-c2nnc(SCc3nc4ccccc4[nH]3)o2)c1	24	7	46*	-6	28	5	-3	-1	-12
COc1ccc(OC)c(/C=N/NC(=O)CSc2cc(C)nc3c(OC)cccc23)c1	-5	-4	56*	.	4	5	17	-8	-9
O=C(NCCCN1CCCCCC1)c1cc2c(=O)oc3ccccc3c2s1	11	1	64*	-5	18	-8	1	16	-6
Cc1cc(=O)oc(C)c1C(=O)NC12CC3CC(CC(C3)C1)C2	-4	-3	-2	5	0	3	.	.	.
COc1ccc(S(=O)(=O)N2CCOCC2)cc1NC(=O)C1CC(=O)N(c2ccc3c(c2)OCCO3)C1 (stereo not given)	-2	.	6	.	2	.	.	.	.
CCOc1ccc(C(=O)N/N=C/c2cc(Cl)ccc2[N+](=O)[O-])cc1	24	2	59*	2	2	5	41*	-121	11
NC(=O)NC(=O)CC1S/C(=N/N=C2\CSC(=O)N2)NC1=O (stereo not given)	2	1	4	5	1	3	.	.	.
COc1ccc(C(O)c2ncc(-c3ccccc3)[nH]2)cc1F (stereo not given)	6	.	-4	.	0	.	.	.	.
CCc1nc2ccc(C(=O)N(C)Cc3ccco3)cn2c1N(C)CCCc1ccccc1	5	.	3	.	3	.	.	.	.
